A word on the EC50: it is the concentration needed to bring the measured effect to its halfway point. A word on the LD50: it is the dose expected to kill half of the subjects tested. Lower therefore signals greater toxicity.

“Also recorded” adds a separate entry of the source. Where two headings read alike, the source gives them in different places. Some results are limits rather than exact numbers.

Consider five molecules from paper PMC7684765 (Journal of medicinal chemistry, 2020).

Data set [1] concerns PTZ-induced seizures in zebrafish larvae. To be noted: 20 μM; cited from earlier work.
The subject of data set [2] is 6 Hz 32 mA mouse seizure model. The conditions noted are these: 6 Hz 32 mA mouse model, at 15 min; cited from earlier work.
The test system of data set [3] is 6 Hz 44 mA mouse seizure model. To be noted: cited from earlier work.
Data set [4] relates to ATP levels in HT-22 cells. To be noted: 5 μM; cited from earlier work.
For data set [5] the following is noted: two hours; cited from earlier work.
The test system of data set [6] is zebrafish. To be noted: cited from earlier work.
Data set [7] deals with HT-22 neuronal cells. The experiment in a line: HT-22 cell toxicity study. The class given is cell-based. The conditions noted are these: up to 50 μM. The procedure, abridged:
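HT-22 neuronal cells were grown in high-glucose DMEM with 10% FBS and 1% antibiotic-antimycotic at 37 °C and 5% CO2. Cells were seeded at 2000 per well. After 12 h, serially diluted test compound was added for 48 h. […] Readings were background-subtracted and normalized to control wells.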

Data set [8] concerns 6 Hz 32 mA mouse seizure model. The experiment in a line: 6 Hz 32 mA mouse seizure test. The class given is in vivo. To be noted: ip.
In data set [9] the test system is 6 Hz 44 mA mouse seizure model. Briefly: 6 Hz 44 mA mouse seizure test. It is filed as in vivo. To be noted: ip, 400 mg/kg.
In data set [10] the test system is MES-induced seizures. The experiment in a line: Maximal electroshock. The conditions noted are these: MES model, mouse, ip, 350 mg/kg. It is filed as in vivo. The procedure, abridged:
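Male CF-1 mice, 8 per group per dose, received test compound ip as a suspension in 0.5% HPMC, 1 h before stimulation. Tetracaine (0.5%) in electrolyte was applied to the eyes. A 60 Hz, 50 mA alternating current was delivered through corneal electrodes […]. Animals without hindlimb tonic extension were scored protected. Results are given as N/F, and ED50 was calculated by probit analysis.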

The test system of data set [11] is s.c. PTZ mouse model. The experiment in a line: Subcutaneous pentylenetetrazole. It is filed as in vivo. The conditions noted are these: ip, 450 mg/kg, 1 h. The procedure, abridged: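 Test compound was suspended in 0.5% HPMC and given ip to male CF-1 mice, 8 per group per dose. One hour later, 85 mg/kg PTZ was injected subcutaneously into the midline of the neck. Mice showing no spasms or twitching were scored protected.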

In data set [12] the test system is motor impairment (mouse rotarod assay). The experiment in a line: Behavioral toxicity in mice. The class given is in vivo. The conditions noted are these: acute (~1h) observation period, dose up to 800 mg/kg.
Data set [13] can be described thus: Pharmacokinetics in mice. It is filed as in vivo. To be noted: Mus musculus, read-out: free EC50 in mice.
Data set [14] is described as follows: PAINS exclusion assay. The class given is physicochemical. The conditions noted are these: up to 24 h.
Data set [15] relates to recurrent epileptiform discharges (REDs) in brain slices from the kainite-induced status epilepticus model. Briefly: Spontaneous recurrent epileptiform discharges. The conditions noted are these: brain slices in vitro.
A short description of data set [16]: Lethality and other treatment effects in mice seizure models. The class given is in vivo. The conditions noted are these: CF-1, mouse, in vivo, intraperitoneal.
Data set [17] relates to mice. The data set is described as above. The class given is in vivo. The conditions noted are these: mice.
Data set [18] concerns 6 Hz mouse seizure model at 22 mA. The experiment in a line: 6 Hz 22 mA mouse seizure model. The class given is in vivo. The conditions noted are these: up to 400 mg/kg.

For the molecule `C#CCNC1=CC(=O)c2ccccc2C1=O` [2h], the anti-seizure activity entry in data set [1] is recorded as “clear anti-seizure activity”. In addition, the seizure protection entry is on record as “full protection” in data set [2] and “no longer protective; also recorded: did not show any protection” in data set [3] (6 Hz 44 mA mouse model). For the same molecule, in data set [4], the “effect on ATP levels” value is given as “can increase ATP levels”. Further, the “stability in mouse serum” value in data set [5] is “no catabolic conversion”. Moreover, the toxicity entry in [6] (20 μM) is recorded as “no observable toxicity”.

`CC(C)CCNC1=CC(=O)c2ccccc2C1=O` [3d, 2-(isopentylamino)naphthalene-1,4-dione]: the “toxicity in HT-22 cells (in words)” value in data set [7] is “do not display obvious toxicity; also recorded: does not show obvious toxicity”. In addition, the seizure protection entry in [8] (400 mg/kg), in [9] and in data set [10] was “full protection” throughout. In addition, the “ED50 value (EC50)” value in data set [8] (time of test 1 h) is listed as 152.7 mg/kg. For the same molecule, the animals protected in [11] is reported as 6 out of 8. In addition, in [12], the “motor impairment (mouse rotarod assay)” value was “does not show signs of major motor impairment”. Besides, the EC50 in [13] was about 123 nM. The “reaction with 2-mercaptoethanol (Michael reaction)” value in data set [14] is “does not react”. In data set [15], the “effect on spontaneous REDs” value is “does not attenuate”. Further, in data set [16], the LD50 at 24 h is over 800 mg/kg. Also, the “doses lethal in some animals” value in [17] (after electric stimulation, after 24h (data not shown)) was “greater than 500 mg/kg”. Further, in data set [17] (at time of treatment and ~1 h observation period (data not shown)), the “other effects of treatment observed” value is “writhing (abdominal constriction); also recorded: discolored urine and lethargy”.

Consider `O=C1C=C(NCCC2CCC2)C(=O)c2ccccc21` [3l, 2-((2-cyclobutylethyl)amino)naphthalene-1,4-dione], for which the “toxicity in HT-22 cells (in words)” value in [7] is “do not display obvious toxicity”. The seizure protection entry in [18] is on record as “without full seizure protection”.

For `CC[C@@H](C(N)=O)N1CCCC1=O` [Levetiracetam], the “6 Hz 44 mA ED50” value in [3] (6 Hz 44 mA seizure model) was “over 1000 mg/kg”.

Take `CC1=CC(=O)c2ccccc2C1=O` [VK3]: the “reaction with 2-mercaptoethanol (Michael reaction)” value in data set [14] was “rapidly reacts”. Further, the “effect on ATP levels” value in [4] was “can increase ATP levels”. Also, the lethal dose in [6] was 7 µM.
